In ChEMBL document CHEMBL4406867, “Synthesis and antidepressant effect of novel aralkyl piperazine and piperidine derivatives targeting SSRI/5-HT1A/5-HT7” (Bioorg Med Chem Lett, 2019):

Legend:
[1] = Clearance in rat liver microsomes at 1 uM in presence of NADPH generating system measured for 10 to 90 mins by LC-MS/MS analysis; type: ADME, Microsome
In short: (§1)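 Rat liver microsomes; stability expressed as t1/2 (min) and intrinsic clearance (μL/min/mg).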

Mus musculus [2] = experiment: Antidepressant activity in ICR mouse assessed as decrease in immobility time at 40 mg/kg, po administrated for daily for 7 days measured 1 hr post last dose by forced swim test relative to control; type: functional; parameters: scale not given: the % may be the effect or the level left
In short: (§2)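 Male ICR mice dosed orally once daily for 7 days at 10, 20 or 40 mg/kg/day; immobility time scored in forced swim test against vehicle group; n = 10 per group, mean ± SEM.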

[3] = target: Sodium-dependent serotonin transporter (Rattus norvegicus, UniProt P31652); experiment: Inhibition of rat synaptosomes 5HT transporter assessed as reduction in [3H]serotonin reuptake incubated for 15 mins by scintillation counting method; type: subcellular
[4] = target: T1, 5-hydroxytryptamine receptor 1A (Homo sapiens, UniProt P08908); experiment: Agonist activity at human recombinant 5HT1A receptor (unknown origin) stably expressed in CHO-K1 incubated for 30 mins by [35S]GTPgammaS binding assay; type: functional
T1 sequence (P08908 whole entry): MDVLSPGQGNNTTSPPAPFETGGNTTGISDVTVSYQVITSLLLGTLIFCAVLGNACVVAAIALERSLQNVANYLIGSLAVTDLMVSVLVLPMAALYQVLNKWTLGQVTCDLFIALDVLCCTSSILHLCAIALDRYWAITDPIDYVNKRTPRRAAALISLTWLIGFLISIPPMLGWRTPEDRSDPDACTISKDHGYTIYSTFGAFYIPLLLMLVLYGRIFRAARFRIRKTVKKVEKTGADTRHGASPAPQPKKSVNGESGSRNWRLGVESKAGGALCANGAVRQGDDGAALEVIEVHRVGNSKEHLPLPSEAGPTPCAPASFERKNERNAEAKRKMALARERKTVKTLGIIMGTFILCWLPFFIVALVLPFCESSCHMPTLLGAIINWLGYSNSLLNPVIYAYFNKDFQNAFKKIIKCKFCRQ

[5] = Half life in rat liver microsomes at 1 uM in presence of NADPH generating system measured for 10 to 90 mins by LC-MS/MS analysis; type: ADME, Microsome; in short: as §1
[6] = Clearance in human liver microsomes at 1 uM in presence of NADPH generating system measured for 10 to 90 mins by LC-MS/MS analysis; type: ADME, Microsome
In short: (§3)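 Human liver microsomes; metabolic stability as half-life (min) and clearance (μL/min/mg).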

Mus musculus [7] = experiment: Antidepressant activity in orally dosed ICR mouse assessed as decrease in immobility time measured 1 hr post last dose by tail suspension test; type: functional, organism-based
In short: (§4)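 Male ICR mice given oral doses once daily for 7 days (10, 20, 40 mg/kg/day); immobility time recorded in tail suspension test versus control group.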

Mus musculus [8] = experiment: Antidepressant activity in orally dosed ICR mouse assessed as decrease in immobility time measured 1 hr post last dose by forced swim test; type: functional, organism-based; in short: as §2
[9] = target: T2, 5-hydroxytryptamine receptor 7 (Homo sapiens, UniProt P34969); type: functional
Mus musculus [10] = experiment: Antidepressant activity in ICR mouse assessed as decrease in immobility time at 10 mg/kg, po administrated for daily for 7 days measured 1 hr post last dose by tail suspension test relative to control; type: functional; parameters: scale not given: the % may be the effect or the level left; in short: as §4
Mus musculus [11] = experiment: Antidepressant activity in ICR mouse assessed as decrease in immobility time at 20 mg/kg, po administrated for daily for 7 days measured 1 hr post last dose by forced swim test relative to control; type: functional; parameters: scale not given: the % may be the effect or the level left; in short: as §2
[12] = Half life in human liver microsomes at 1 uM in presence of NADPH generating system measured for 10 to 90 mins by LC-MS/MS analysis; type: ADME, Microsome; in short: as §3
Mus musculus [13] = experiment: Antidepressant activity in ICR mouse assessed as decrease in immobility time at 20 mg/kg, po administrated for daily for 7 days measured 1 hr post last dose by tail suspension test relative to control; type: functional; parameters: scale not given: the % may be the effect or the level left; in short: as §4
Mus musculus [14] = experiment: Antidepressant activity in ICR mouse assessed as decrease in immobility time at 40 mg/kg, po administrated for daily for 7 days measured 1 hr post last dose by tail suspension test relative to control; type: functional; parameters: scale not given: the % may be the effect or the level left; in short: as §4
Mus musculus [15] = experiment: Antidepressant activity in ICR mouse assessed as decrease in immobility time at 10 mg/kg, po administrated for daily for 7 days measured 1 hr post last dose by forced swim test relative to control; type: functional; parameters: scale not given: the % may be the effect or the level left; in short: as §2
[16] = target: T2, 5-hydroxytryptamine receptor 7; experiment: Displacement of [3H]-LSD from 5HT7 receptor (unknown origin) expressed in CHO cell membranes incubated for 120 mins by scintillation counting method
[17] = target: T1, 5-hydroxytryptamine receptor 1A; experiment: Displacement of [3H]-8-OH-DPAT from 5HT1A receptor (unknown origin) expressed in HEK293 cells membranes incubated for 60 mins by scintillation counting method; type: cell membranes
[18] = target: T3, 5-hydroxytryptamine receptor 1A (Homo sapiens) (UniProt P08908); experiment: Displacement of [3H]-8-OH-DPAT from 5HT1A receptor (unknown origin) expressed in HEK293 cells membranes at 10 uM incubated for 60 mins by scintillation counting method relative to control; type: cell membranes
T3 sequence (whole entry): T1 sequence (P08908 whole entry)
In short: (§5)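 Single-concentration screen at 10 μM, reported as percent inhibition; 5-HT1A by [3H]-8-OH-DPAT displacement from HEK-293 membrane homogenates, 5-HT7 by [3H]-LSD displacement from CHO membrane homogenates, SERT by [3H]-5-HT uptake into rat brain synaptosomes.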

[19] = target: T2, 5-hydroxytryptamine receptor 7; experiment: Displacement of [3H]-LSD from 5HT7 receptor (unknown origin) expressed in CHO cell membranes at 10 uM incubated for 120 mins by scintillation counting method relative to control; in short: as §5
[20] = target: Sodium-dependent serotonin transporter (Rattus norvegicus) (UniProt P31652); experiment: Inhibition of rat synaptosomes 5HT transporter assessed as reduction in [3H]serotonin reuptake at 10 uM incubated for 15 mins by scintillation counting method relative to control; type: subcellular; in short: as §5
Chain of Sodium-dependent serotonin transporter (Rattus norvegicus) (P31652 whole entry): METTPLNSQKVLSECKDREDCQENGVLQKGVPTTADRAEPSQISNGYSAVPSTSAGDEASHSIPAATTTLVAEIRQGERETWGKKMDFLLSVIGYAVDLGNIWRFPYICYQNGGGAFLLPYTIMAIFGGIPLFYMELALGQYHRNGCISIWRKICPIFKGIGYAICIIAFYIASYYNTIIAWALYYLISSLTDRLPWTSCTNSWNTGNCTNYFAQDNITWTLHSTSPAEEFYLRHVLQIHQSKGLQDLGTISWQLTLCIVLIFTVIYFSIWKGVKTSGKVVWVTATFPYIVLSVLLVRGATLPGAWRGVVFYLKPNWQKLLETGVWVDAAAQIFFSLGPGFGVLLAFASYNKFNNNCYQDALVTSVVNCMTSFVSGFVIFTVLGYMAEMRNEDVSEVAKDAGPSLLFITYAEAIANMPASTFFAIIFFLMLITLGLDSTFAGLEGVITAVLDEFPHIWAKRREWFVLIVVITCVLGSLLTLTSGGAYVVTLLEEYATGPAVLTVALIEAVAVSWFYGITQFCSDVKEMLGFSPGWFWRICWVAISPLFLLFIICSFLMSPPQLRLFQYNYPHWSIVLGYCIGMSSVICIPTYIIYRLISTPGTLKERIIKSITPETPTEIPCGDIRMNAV

T2 sequence (P34969 whole entry): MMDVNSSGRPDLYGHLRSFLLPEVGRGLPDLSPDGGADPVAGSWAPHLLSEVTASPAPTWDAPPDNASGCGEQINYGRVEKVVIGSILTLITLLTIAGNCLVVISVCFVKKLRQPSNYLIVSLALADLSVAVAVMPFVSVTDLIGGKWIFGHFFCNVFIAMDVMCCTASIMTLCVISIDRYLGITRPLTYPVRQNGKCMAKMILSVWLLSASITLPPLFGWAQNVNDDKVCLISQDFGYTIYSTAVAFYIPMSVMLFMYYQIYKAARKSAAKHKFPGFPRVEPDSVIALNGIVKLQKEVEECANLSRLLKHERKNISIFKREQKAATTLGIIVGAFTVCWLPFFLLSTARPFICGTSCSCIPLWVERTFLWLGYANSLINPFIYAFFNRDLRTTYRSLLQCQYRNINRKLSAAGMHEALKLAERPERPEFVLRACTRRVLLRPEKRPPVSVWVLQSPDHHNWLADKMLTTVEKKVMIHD
Chain of Sodium-dependent serotonin transporter (P31652 whole entry): as the sequence (P31652 whole entry) above

| SMILES | CLH [1] [µL/min/mg] | IC50 [3] [nM] | half-life at 1 µM [5] [min] | Ki [16] [nM] | Ki [17] [nM] | also measured |
| --- | --- | --- | --- | --- | --- | --- |
| Fc1ccc(C2CCN(CCCc3c[nH]c4ccc(F)cc34)CC2)c(-c2ccccc2)c1 | 28.5 | 14 | 48.6 | – | – | Activity (Mus musculus [2]): 43%; EC50 [4]: 1180 nM; CLH [6]: 27.8 µL/min/mg; Activity (Mus musculus [7]): Dose-dependent effect; Activity (Mus musculus [8]): Dose-dependent effect; IC50 [9]: 650 nM; Activity (Mus musculus [10]): 28%; Activity (Mus musculus [11]): 47%; half-life at 1 µM [12]: 49.9 min; Activity (Mus musculus [13]): 35%; Activity (Mus musculus [14]): 43%; Activity (Mus musculus [15]): 29% |
| N#Cc1ccc2[nH]cc(CCCCN3CCN(c4ccc5oc(C(N)=O)cc5c4)CC3)c2c1 [VILAZODONE] | 48.6 | – | 28.5 | 3900 | – | CLH [6]: 26 µL/min/mg; half-life at 1 µM [12]: 53.3 min; Activity (Mus musculus [14]): 60% |
| Fc1ccc2[nH]cc(CCN3CCN(c4nsc5ccccc45)CC3)c2c1 | 452 | 23 | 3.1 | 0.99 | 1.6 | – |
| Cn1cc(-c2cc(F)ccc2N2CCN(CCCc3c[nH]c4ccc(F)cc34)CC2)cn1 | 146 | 2.7 | 9.5 | – | – | – |
| Fc1ccc(N2CCN(CCCc3c[nH]c4ccc(F)cc34)CC2)c(-c2ccsc2)c1 | 56.5 | 4 | 24.5 | 2 | 8.4 | – |
| Fc1ccc2c(C3CCN(CCCc4c[nH]c5ccc(F)cc45)CC3)noc2c1 | 301 | 0.92 | 4.6 | – | – | inhibition [18]: 101%; inhibition [19]: 99.8% |
| Fc1ccc2[nH]cc(CCCCN3CCN(c4nsc5ccccc45)CC3)c2c1 | 403 | 7.08 | 3.4 | – | – | inhibition [18]: 101%; inhibition [19]: 98.5% |
| Cc1ccc(Sc2ccccc2N2CCNCC2)c(C)c1 [VORTIOXETINE] | 153 | – | – | – | – | Activity (Mus musculus [2]): 35%; CLH [6]: 6.47 µL/min/mg; half-life at 1 µM [12]: 214 min |
| Fc1ccc(N2CCN(CCCc3c[nH]c4ccc(F)cc34)CC2)c(-c2ccoc2)c1 | 134 | 3 | 10.3 | 11 | 15 | – |
| Fc1ccc(N2CCN(CCCc3c[nH]c4ccc(F)cc34)CC2)c(-c2cn[nH]c2)c1 | 192 | 1.3 | 7.2 | 0.9 | 6.3 | – |
| Fc1ccc(N2CCN(CCCc3c[nH]c4ccc(F)cc34)CC2)c(-c2cc[nH]c2)c1 | – | – | – | – | – | inhibition [18]: 97.4%; inhibition [20]: 78.9%; inhibition [19]: 99.1% |
| Fc1ccc(C2CCN(CCCc3c[nH]c4ccc(F)cc34)CC2)c(-c2ccsc2)c1 | 75.6 | 14 | 18.3 | – | – | – |
| COc1ccc2[nH]c([S+]([O-])Cc3ncc(C)c(OC)c3C)nc2c1 (stereo not given) [OMEPRAZOLE] | 163 | – | – | – | – | – |
| Fc1ccc(N2CCN(CCCc3c[nH]c4ccc(F)cc34)CC2)c(-c2cccnc2)c1 | 240 | – | 5.8 | – | – | inhibition [18]: 99.1%; inhibition [20]: 104%; inhibition [19]: 100% |
| Fc1ccc(N2CCN(CCCc3c[nH]c4ccc(F)cc34)CC2)c(-c2cncnc2)c1 | 209 | – | 6.6 | – | – | inhibition [18]: 98.8%; inhibition [20]: 102%; inhibition [19]: 90.9% |
| Fc1ccc2[nH]cc(CCCN3CCN(c4nsc5ccccc45)CC3)c2c1 | 397 | 1.1 | 3.5 | 2.2 | 1.6 | – |
| COc1ccc2c(c1)[C@]13CCCC[C@@H]1[C@H](C2)N(C)CC3 [DEXTROMETHORPHAN] | – | – | – | – | – | CLH [6]: 31 µL/min/mg; half-life at 1 µM [12]: 44.7 min |
| Fc1ccc(N2CCN(CCCc3c[nH]c4ccc(F)cc34)CC2)c(-c2cccs2)c1 | – | 21 | – | 11 | 38 | – |
